Screening results as filed in PubChem.
In the library only some 0.9% were active in any assay of this set; here they are far more common.
RGS8-Gao: RGS8-Galphao binding modulators, primary screen, biochemical, multiplexed bead flow cytometry; AID 1423, 2008; actives lie on both sides; Guanine nucleotide-binding protein G(o) subunit alpha (Homo sapiens), P09471; response (percent of control binding), % at 10 µM; 220,000 compounds, 0.34% hits; in the data active means response below about 60% or above about 140%; inactive means in between;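 further: Galphao activated as the GDP aluminium fluoride complex binding bead-coupled RGS8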
Target sequence (P09471 whole entry, looked up): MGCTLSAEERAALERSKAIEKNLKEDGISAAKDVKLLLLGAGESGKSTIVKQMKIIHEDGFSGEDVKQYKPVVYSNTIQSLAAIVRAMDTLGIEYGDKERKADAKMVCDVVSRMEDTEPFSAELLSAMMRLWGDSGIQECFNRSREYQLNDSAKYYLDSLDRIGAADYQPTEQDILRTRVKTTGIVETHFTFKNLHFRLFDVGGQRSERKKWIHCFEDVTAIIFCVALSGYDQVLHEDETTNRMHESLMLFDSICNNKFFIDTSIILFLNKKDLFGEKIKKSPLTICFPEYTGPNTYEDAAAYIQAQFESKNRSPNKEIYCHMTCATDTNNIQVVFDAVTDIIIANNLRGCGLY
RGS7-Gao reg: RGS7-Galphao binding modulators, primary screen, biochemical, multiplexed bead flow cytometry. Guanine nucleotide-binding protein G(o) subunit alpha (Homo sapiens), P09471. actives lie on both sides. binding response (% of control), % at 10 µM. 220,000 compounds, 0.35% hits. AID 1439, 2008; in the data active means binding response below about 49% or above about 150%; inconclusive means no clear call, values can overlap the other calls; inactive means in between;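 further: fluorescent Galphao held in activated GDP-AlF4 state binding bead-coupled RGS7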
ABCB1 inh: ABCB1 efflux pump inhibitors, primary screen, cell-based, multiplex, flow cytometry, ABCG2 counter-screen. ATP-dependent translocase ABCB1 (Homo sapiens), P08183. CCRF-Adr cells, JC-1 efflux. inhibition, % at 6.6 µM. 190,000 compounds, 0.067% hits; in the data active means inhibition above about 40%;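 further: 0% = vehicle and 100% = reference inhibitor; higher value means more JC-1 retained so stronger ABCB1 efflux block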
RGS4-Gao reg: modulators of RGS4 binding to Galphao, primary screen, biochemical, multiplexed bead flow cytometry. actives lie on both sides. binding response (% of control), % at 10 µM. 220,000 compounds, 0.33% hits; in the data active means binding response below about 49% or above about 150%; inactive means in between;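 further: fluorescent Galphao activated with aluminum fluoride binding bead-coupled RGS4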
ABCG2 block: ABCG2 efflux pump inhibitors, primary screen, multiplex with ABCB1, IgMXP3 cells, flow cytometry; Broad substrate specificity ATP-binding cassette transporter ABCG2 (Homo sapiens), Q9UNQ0; JC-1 efflux; inhibition, % at 6.6 µM; 190,000 compounds, 0.1% hits; AID 1325, 2008;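 active means inhibition above 80%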;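 further: 0% = DMSO and 100% = nicardipine control wells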
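Times: 10 min at 25 °C | Test system: Two drug-resistant human cell lines, ABCG2 and ABCB1 | Quantity: 3 million cells/mL final, two lines in 1:1 ratio | Signal: Flow cytometry, 530 nm JC-1 signal | Dosing: Compound at 6.6 µM | Controls: Nicardipine and DMSO wells | Reagent: JC-1 as fluorescent efflux pump substrate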
RGS16-Gao HTS: modulators of RGS16 binding to Galphao, primary screen, biochemical, human proteins, multiplexed bead flow cytometry. AID 1441, 2008. binding response (% of control), % at 10 µM. 220,000 compounds, 0.38% hits. bead-based flow cytometry RGS16-Galphao binding, fluorescence; actives lie on both sides. Regulator of G-protein signaling 16 (Homo sapiens) + Guanine nucleotide-binding protein …;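 further: Galphao activated by GDP with aluminum fluoride before binding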
Target sequence (O15492 whole entry, looked up): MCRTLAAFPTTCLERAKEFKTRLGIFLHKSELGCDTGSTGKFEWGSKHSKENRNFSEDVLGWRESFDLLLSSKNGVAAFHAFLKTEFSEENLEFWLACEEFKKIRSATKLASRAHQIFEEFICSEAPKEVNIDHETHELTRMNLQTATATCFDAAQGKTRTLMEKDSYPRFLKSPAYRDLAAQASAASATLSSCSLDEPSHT
Target sequence (P09471 whole entry, looked up): as the sequence (P09471 whole entry, looked up) above
RGS-Gao: modulators of RGS–Galpha-o binding, primary screen, biochemical, multiplexed beads, flow cytometry, RGS4/7/8/16/19; shares compounds with RGS16-Gao HTS; multiplexed bead flow cytometry; RGS4–Galpha-o binding response, % at 10 µM; 1,600 compounds, 99% hits; AID 1504, 2009;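 further: fluorescently labeled Galpha-o bound to GDP with aluminium fluoride binding biotinylated RGS beads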
Avidin counter: disruption of biotin probe capture by avidin, counter-screen for RGS protein interaction modulators, biochemical, flow cytometry, bead-based. shares compounds with RGS16-Gao HTS. streptavidin beads, fluorescein-biotin binding. inhibition, % at 10 µM. 1,700 tested, under 10 active;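 active means inhibition above 50%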;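 further: median green fluorescence of gated singlet beads compared with DMSO control wells; 0% = DMSO wells and 100% = complete loss of bead fluorescence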
RGS8-Gao single: RGS8-Galphao binding modulators, confirmation, biochemical, multiplexed bead flow cytometry, single concentration; binding response (% of control), % at 10 µM; AID 1836, 2009; 1,700 compounds, 3% hits; shares compounds with RGS16-Gao HTS; bead-based flow cytometry RGS8-Galphao binding, fluorescence; actives lie on both sides; in the data active means binding response below about 72% or above about 130%; inactive means in between;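 further: Galphao activated as GDP AlF4 complex before binding bead RGS8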
RGS7-Gao single: RGS7-Galphao binding modulators, confirmation, biochemical, multiplexed bead flow cytometry, single concentration | shares compounds with RGS16-Gao HTS | bead-based flow cytometry RGS7-Galphao binding; actives lie on both sides | response (percent of control binding), % at 10 µM | 1,700 compounds, 7.8% hits | AID 1837, 2009; in the data active means response below about 75% or above about 130%; inactive means in between;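 further: fluorescent Galphao activated with GDP and aluminum fluoride binding bead-coupled RGS7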
RGS16-Gao conf: modulators of RGS16-Galphao protein binding, confirmation, biochemical, single concentration, multiplexed bead flow cytometry; shares compounds with RGS16-Gao HTS; AID 1838, 2009; bead-based flow cytometry; actives lie on both sides; response (% of control binding), % at 10 µM; 1,700 compounds, 4% hits; in the data active means response below about 74% or above about 130%; inactive means in between;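 further: Galphao activated as the GDP aluminium fluoride complex binding bead-coupled RGS16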
RGS4-Gao single: modulators of RGS4-Galphao protein binding, confirmation, biochemical, single concentration, multiplexed bead flow cytometry; binding response (% of control), % at 10 µM; AID 1840, 2009; shares compounds with RGS16-Gao HTS; actives lie on both sides; 1,700 compounds, 4% hits; in the data active means binding response below about 74% or above about 130%; inactive means in between
RGS19-Gao conf: regulators of RGS19-Galphao binding, confirmation, biochemical, single point, multiplexed bead flow cytometry; shares compounds with RGS16-Gao HTS; bead-based flow cytometry RGS19-Galphao binding; actives lie on both sides; response (percent of control binding), % at 10 µM; 1,700 compounds, 5% hits; in the data active means response below about 50% or above about 160%; inactive means in between;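 further: 100% = no compound control and 0% = blank background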
Starred values were filed as active, the others as inactive; ? = inconclusive; nt = no result given; [ ] = remark or other dose. Unless noted, how the calls were made is not given here.

SMILES	RGS8-Gao	RGS7-Gao reg	ABCB1 inh	RGS4-Gao reg	ABCG2 block	RGS16-Gao HTS	RGS-Gao	Avidin counter	RGS8-Gao single	RGS7-Gao single	RGS16-Gao conf	RGS4-Gao single	RGS19-Gao conf
Cc1ccc(C(=O)N/N=C/C=C/c2ccccc2)o1	98	230*[activator]	0	113	6	116	113*	0	98	97	96	95	106
CCc1cc(=O)[nH]c(SCCC(F)=C(F)F)n1	101	97	1	101	7	99	nt	nt	nt	nt	nt	nt	nt
CC(O)c1nc2ccccc2n1CC(=O)N1CCN(c2ccccc2)CC1 (configuration not stated)	101	103	1	101	1	101	nt	nt	nt	nt	nt	nt	nt
CCC(=O)Nc1c(-c2ccccc2)c(=O)c2ccccc2n1C	100	?	nt	98	nt	98	nt	nt	nt	nt	nt	nt	nt
COc1ccc(C(CCNCc2ccc(OC(C)C)cc2)C(C)C)cc1 (configuration not stated)	8.9*	?	nt	-9.6*	nt	-5.3*	nt	0	102	90	94	94	77
Cc1cccc(NC(=O)C2Cc3ccccc3CN2C(=O)OCc2ccccc2)c1C (configuration not stated)	79	90	11	91	41	12*	91*	-2	111	102	118	102	116
CCCCCNC(=O)c1cc(S(=O)(=O)N2CCCC2)ccc1F	65	84	2	84	5	22*	84*	3	100	98	102	99	90
CC(=O)c1cccc(NC(=O)NCCc2c[nH]c3ccccc23)c1	96	?	nt	89	nt	88	nt	nt	nt	nt	nt	nt	nt
CC(=O)Nc1cnc2ccccc2n1	102	181*[activator]	0	113	1	108	113*	0	100	102	97	96	91
CCOC(=O)/C=C1\SCC(=O)N1CC(=O)Nc1ccc(C(C)C)cc1	142*[activator]	110	1	114	2	301	114*	-1	99	100	97	99	100
O=C(Nc1ccccn1)C(=O)N1CCCCC1	87	94	1	89	2	59	nt	nt	nt	nt	nt	nt	nt
COC(=O)C1SCC2C(=O)N(Cc3ccc(Cl)c(Cl)c3)CC(=O)N21 (configuration not stated)	97	?	2	94	5	97	nt	nt	nt	nt	nt	nt	nt
CCCN1CCN(CCCNC(=O)CCNC(=O)Cn2ccc3ccccc3c2=O)CC1	142*[activator]	105	0	104	3	230	104*	2	101	103	103	102	106
O=C(NCc1ccccn1)c1ccco1	102	101	0	100	0	104	nt	nt	nt	nt	nt	nt	nt
Cc1ccc(-c2nnnn2C2C/C(=N\NC(N)=S)C3OCC2O3)cc1 (configuration not stated)	102	102	0	104	0	112	nt	nt	nt	nt	nt	nt	nt
Cc1nnc(Sc2cc(C(=O)NC3CC3)c3ccccc3n2)s1	102	?	nt	102	nt	100	nt	nt	nt	nt	nt	nt	nt
Cc1nnc2n(c1=O)N=C(c1ccc(Cl)cc1)CS2	99	98	nt	100	2	104	nt	nt	nt	nt	nt	nt	nt
Cc1cc(NC(=O)c2c(-c3ccccc3Cl)noc2C)no1	102	98	0	100	3	103	nt	nt	nt	nt	nt	nt	nt
Cn1c(N)c(C(=O)CSc2nc3ccccc3c(=O)n2Cc2ccccc2)c(=O)n(C)c1=O	101	?	nt	145	nt	139	nt	nt	nt	nt	nt	nt	nt
Cc1ccc(NC(=O)N2N=C(c3ccc(F)cc3)CC2c2ccc(F)cc2)cc1 (configuration not stated)	104	103	0	103	1	105	nt	nt	nt	nt	nt	nt	nt
CCCCCOc1ccc(CSC(=N)N)cc1[N+](=O)[O-]	65	49*	2	42*	8	43	nt	0	106	109	106	105	107
C=CCSC1=NC(N)=C(C#N)C2(CCCCC2)C1C(N)=O (configuration not stated)	86	86	-2	91	-6	36	nt	nt	nt	nt	nt	nt	nt
CC(C)(C)OC(=O)[C@H](Cc1ccccc1)NC(=O)c1nc[nH]c1C(=O)NCc1ccccc1	104	101	1	103	6	106	nt	nt	nt	nt	nt	nt	nt
COc1ccc(NC(=S)N2CCN(C(c3ccccc3)c3ccccc3)CC2)cc1OC	130	107	1	105	6	185*[activator]	105*	-4	102	102	102	100	102
CC(/C=C1\SC(=O)N(CCCC(=O)O)C1=O)=C\c1ccccc1	132	160*[activator]	0	165*[activator]	12	83	nt	-1	101	98	97	98	104
COc1ccc(/C=N/n2cnn(Cc3ccccc3Cl)c2=S)cc1	15*	?	0	23*	2	12*	nt	-2	102	107	101	103	98
CN(Cc1ccccc1)C(=O)c1ccc2c(c1)NC(=O)C(N1CCOCC1)S2 (configuration not stated)	101	96	0	100	0	98	nt	nt	nt	nt	nt	nt	nt
C/C(=N\NC(=O)c1nn(C)c(C)c1Br)c1cccc(NC(=O)c2ccc(F)cc2)c1	140	112	0	114	-4	253*[activator]	114*	1	101	104	101	102	93
